This note sets out measurements from ChEMBL document CHEMBL1255258, “Aminoglycosides affect intracellular Salmonella enterica serovars typhimurium and virchow” (Antimicrob Agents Chemother, 2008).

Converted amounts (≈) assume the structure as drawn. The source made the active and inactive calls. No cut-off for these calls is given here.

For assay [1], the system named is Salmonella typhimurium. The assay is described as follows: Antibacterial activity against Salmonella enterica serovars Typhimurium ATCC 14028 assessed as log reduction in viable counts at 150 ug/ml after 1hr. The class given is functional, organism-based. The conditions noted are these: Salmonella enterica subsp. enterica serovar Typhimurium.
Assay [2] deals with Salmonella enterica subsp. enterica serovar Virchow. The assay is described as follows: Antibacterial activity against Salmonella enterica serovars virchow isolate 101591 infected in mouse J774A.1 cells at 50 ug/ml after 1hr. The class given is functional, cell-based. An outline of the steps: (§1)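 J774 macrophages were seeded overnight at 37°C in 5% CO2, then switched to antibiotic-free RPMI. They were infected at 100:1 with Salmonella grown in RPMI to OD600 about 1. Extracellular bacteria were removed with 5 μg ml−1 polymyxin B for 10 min. Aminoglycoside was given for 1 h. Cells were lysed in 1% Triton X-100 buffer, and 1:10 serial dilutions were plated on LB agar.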

The test system is the same in assay [3]. The assay can be described thus: Antibacterial activity against Salmonella enterica serovars virchow isolate 101591 infected in mouse J774A.1 macrophage assessed as log reduction in viable counts at 150 ug/ml after 1hr. The class given is functional. An outline of the steps:
as §1

Assay [4] in a line: Antibacterial activity against Salmonella enterica serovars virchow isolate 101591 at pH 5.7 by bioluminescence assay. The class given is functional, Salmonella enterica subsp. enterica serovar Virchow. In outline:
(§2)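 Overnight cultures carrying the pChν1 lux plasmid were diluted 1:100 in LB broth with 30 μg ml−1 chloramphenicol, adjusted to pH 7 or 5.7. Final titer was ~10^6 CFU ml−1, with antibiotic at 0 to 500 μg ml−1. After 1 h at 30°C, homoserine-lactone (100 ng ml−1) was added to induce light. EC50 was the concentration halving light emission at 60 min; mean of three experiments.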

Assay [5] has as its system Salmonella enterica subsp. enterica serovar Virchow. The assay can be described thus: Reduction in light emission by Salmonella enterica serovars virchow isolate 101591 infected in mouse J774A.1 cells after 5 mins. The class given is functional, cell-based. An outline of the steps: (§3)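 Salmonella carrying pChν1 infected J774 macrophages (100:1, polymyxin B wash). Cells were held in antibiotic-free RPMI for 10 min at 37°C. Homoserine lactone 500 ng ml−1 was added, and 20 min later aminoglycoside at 15, 50, 100 or 150 μg ml−1. Luminescence was read every 5 min to 40 or 60 min, as % of untreated wells. Triplicate wells, at least three experiments.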

Assay [6] has as its system Salmonella typhimurium. The assay is described as follows: Antibacterial activity against Salmonella enterica serovars Typhimurium ATCC 14028 infected in mouse J774A.1 macrophage assessed as log reduction in viable counts at 150 ug/ml after 1hr. The class given is functional, organism-based. The conditions noted are these: Salmonella enterica subsp. enterica serovar Typhimurium. In outline: as §1

Assay [7] is described as follows: Antibacterial activity against Salmonella enterica serovars virchow isolate 101591 at pH 7.0 by bioluminescence assay. The class given is functional, Salmonella enterica subsp. enterica serovar Virchow. In outline:
as §2

The test system of assay [8] is Salmonella enterica subsp. enterica serovar Virchow. The assay can be described thus: Antibacterial activity against Salmonella enterica serovars virchow isolate 101591 assessed as log reduction in viable counts at 150 ug/ml after 1hr. The class given is functional.
The test system of assay [9] is Salmonella typhimurium. The assay is described as follows: Antibacterial activity against Salmonella enterica serovars Typhimurium ATCC 14028 infected in mouse J774A.1 cells at 50 ug/ml after 1hr. The conditions noted are these: Salmonella enterica subsp. enterica serovar Typhimurium. The class given is functional, organism-based. In outline:
as §1

Assay [10] can be described thus: (§4) Antibacterial activity against Salmonella enterica serovars virchow isolate 101591 at pH 7.0 by broth dilution method. The class given is functional, Salmonella enterica subsp. enterica serovar Virchow. An outline of the steps:
(§5)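 Broth dilution MIC. Overnight cultures were diluted 1:100 in LB broth buffered with phosphate to pH 7 or 5.7, giving a final inoculum of ~10^6 CFU ml−1. Antibiotic range was 0 to 500 μg ml−1. Absorbance at 600 nm was read after 24 h at 37°C with shaking; mean of three experiments.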
(In general: Broth dilution looks for growth in wells or tubes with falling amounts of substance.)

Assay [11] has as its system Salmonella typhimurium. The assay is described as follows: Antibacterial activity against Salmonella enterica serovars Typhimurium ATCC 14028 at pH 7.0 by bioluminescence assay. The class given is functional, organism-based, Salmonella enterica subsp. enterica serovar Typhimurium. In outline: as §2
Assay [12] concerns Salmonella typhimurium. The assay is described as follows: Antibacterial activity against Salmonella enterica serovars Typhimurium ATCC 14028 at pH 5.7 by broth dilution method. The class given is functional, Salmonella enterica subsp. enterica serovar Typhimurium. An outline of the steps: as §5
Assay [13] concerns Salmonella typhimurium. The assay is described as follows: Antibacterial activity against Salmonella enterica serovars Typhimurium ATCC 14028 at pH 5.7 by bioluminescence assay. The class given is functional, organism-based, Salmonella enterica subsp. enterica serovar Typhimurium. An outline of the steps: as §2
Assay [14] deals with Salmonella typhimurium. The assay is described as follows: Antibacterial activity against Salmonella enterica serovars Typhimurium ATCC 14028 at pH 7.0 by broth dilution method. The class given is functional, Salmonella enterica subsp. enterica serovar Typhimurium. An outline of the steps:
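Broth dilution MIC in LB broth buffered with phosphate to pH 7. Overnight culture was diluted 1:100 to about 10^6 CFU ml−1 final, with antibiotic at 0 to 500 μg ml−1. A600 was read after 24 h at 37°C with shaking.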

The nature of assay [15]: (§6) Antibacterial activity against Salmonella enterica serovars virchow isolate 101591 at pH 5.7 by broth dilution method. The class given is functional, Salmonella enterica subsp. enterica serovar Virchow. In outline:
as §5

The subject of assay [16] is Salmonella enterica subsp. enterica serovar Virchow. The assay is described as follows: Reduction in light emission by Salmonella enterica serovars virchow isolate 101591 after 5mins. The class given is functional.
The subject of assay [17] is Salmonella typhimurium. The assay is described as follows: Reduction in light emission by Salmonella enterica serovars Typhimurium ATCC 14028 at <= 30 ug/ml. The conditions noted are these: Salmonella enterica subsp. enterica serovar Typhimurium. The class given is functional, organism-based.
Assay [18] has as its system Salmonella enterica subsp. enterica serovar Virchow. The assay is described as follows: Reduction in light emission by Salmonella enterica serovars virchow isolate 101591 at < 50 ug/ml. The class given is functional.
Assay [19] deals with Salmonella typhimurium. The assay can be described thus: Reduction in light emission by Salmonella enterica serovars Typhimurium ATCC 14028 after 5 mins. The conditions noted are these: Salmonella enterica subsp. enterica serovar Typhimurium. The class given is functional, organism-based.
The subject of assay [20] is Salmonella typhimurium. The assay is described as follows: Reduction in light emission by Salmonella enterica serovars Typhimurium ATCC 14028 at > 30 ug/ml after 40 mins. The class given is functional, organism-based. Conditions: Salmonella enterica subsp. enterica serovar Typhimurium.
Assay [21] deals with Salmonella. The assay can be described thus: Antibacterial activity against Salmonella infected in mouse Nramp1 deficient RAW 264.7 cells assessed as log reduction in viable count at 100 ug/ml. The class given is functional, organism-based.
The test system of assay [22] is Salmonella typhimurium. The assay can be described thus: Reduction in light emission by Salmonella enterica serovars Typhimurium ATCC 14028 infected in mouse J774A.1 cells at 50 ug/ml after 40 mins. The class given is functional, organism-based. Conditions: Salmonella enterica subsp. enterica serovar Typhimurium. An outline of the steps:
as §3

Assay [23] has as its system Salmonella typhimurium. The assay is described as follows: Reduction in light emission by Salmonella enterica serovars Typhimurium ATCC 14028 infected in mouse J774A.1 cells at 50 ug/ml within 5 mins. The class given is functional, organism-based. Conditions: Salmonella enterica subsp. enterica serovar Typhimurium. An outline of the steps:
as §3

In assay [24] the test system is Salmonella typhimurium. The assay can be described thus: Reduction in light emission by Salmonella enterica serovars Typhimurium ATCC 14028 infected in mouse J774A.1 cells at 15 ug/ml after 40 mins. The class given is functional, organism-based. Details: scale not given: the % may be the effect or the level left. Conditions: Salmonella enterica subsp. enterica serovar Typhimurium. An outline of the steps: as §3

Assay [25] concerns Salmonella typhimurium. The assay can be described thus: Reduction in light emission by Salmonella enterica serovars Typhimurium ATCC 14028 infected in mouse J774A.1 cells at 15 ug/ml after 30 mins. The class given is functional, organism-based. The conditions noted are these: Salmonella enterica subsp. enterica serovar Typhimurium. In outline: as §3
The test system of assay [26] is Salmonella enterica subsp. enterica serovar Virchow. The assay can be described thus: Reduction in light emission by Salmonella enterica serovars virchow isolate 101591 at >= 50 ug/ml after 40 mins. The class given is functional.
The test system is the same in assay [27]. Described as §4. The class given is functional. An outline of the steps:
as §5

The subject of assay [28] is Salmonella. The assay can be described thus: Antibacterial activity against Salmonella infected in mouse RAW 264.7 cells expressing Nramp1 assessed as log reduction in viable count at 100 ug/ml. The class given is functional, organism-based.
The test system of assay [29] is Salmonella typhimurium. The assay is described as follows: Reduction in light emission by Salmonella enterica serovars Typhimurium ATCC 14028 infected in mouse J774A.1 cells at 50 ug/ml after 30 mins. The class given is functional, organism-based. Conditions: Salmonella enterica subsp. enterica serovar Typhimurium. In outline: as §3
Assay [30] deals with Salmonella typhimurium. The assay is described as follows: Reduction in light emission by Salmonella enterica serovars Typhimurium ATCC 14028 infected in mouse Nramp deficient RAW 264.7 cells at 100 ug/ml. On the set-up: scale not given: the % may be the effect or the level left. The class given is functional, organism-based. The conditions noted are these: Salmonella enterica subsp. enterica serovar Typhimurium. An outline of the steps: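 RAW 264.7 macrophages, Nramp1+ (R37) or Nramp1-null (R21), were infected with serovar Typhimurium carrying pChν1. Homoserine lactone was 500 ng ml−1. Gentamicin 100 μg ml−1 was added 0.5 to 3 h after infection. Luminescence was read every 5 min, as a ratio to untreated control in the same cell line. Triplicate, at least three trials.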

The subject of assay [31] is Salmonella enterica subsp. enterica serovar Virchow. Described as §6. The class given is functional. An outline of the steps:
as §5

[32] abbreviates: Salmonella enterica, ATCC 14028, read-out: EC50.
Where [33] appears, read: Salmonella enterica subsp. enterica serovar Typhimurium.

As to `NC[C@H]1O[C@H](O[C@H]2[C@H](O)[C@@H](O[C@H]3O[C@H](CO)[C@@H](O)[C@H](N)[C@H]3O)[C@H](N)C[C@@H]2N)[C@H](O)[C@@H](O)[C@@H]1O` [KANAMYCIN], the outcome (in the assay with Salmonella typhimurium [1]; in [2]; in [3]; in [5]; in the assay with Salmonella typhimurium [6]; in assay [8]) was Active. The EC50 (as a rule, the concentration needed to bring the measured effect to its halfway point) was found to be 130 µg/mL (≈ 268 µM) in [4], 6.5 µg/mL (≈ 13.4 µM) in assay [7], 3.5 µg/mL (≈ 7.22 µM) with Salmonella typhimurium [11] (setting [32]) and 29 µg/mL (≈ 59.9 µM) with Salmonella typhimurium [13] (setting [32]). Further, the result with Salmonella typhimurium [9] was inactive. For the same compound, the MIC (commonly the least concentration at which growth counts as inhibited) came to 16 µg/mL (≈ 33 µM) in assay [10], 250 µg/mL (≈ 516 µM) in the assay on Salmonella typhimurium [12], 8 µg/mL (≈ 16.5 µM) in the assay with Salmonella typhimurium [14] and 250 µg/mL (≈ 516 µM) in assay [15].

`NC[C@H]1O[C@H](O[C@H]2[C@H](O)[C@@H](O[C@H]3O[C@H](CO)[C@@H](O)[C@H](N)[C@H]3O)[C@H](N)C[C@@H]2N)[C@H](N)C[C@@H]1O` [TOBRAMYCIN]: the outcome (in the assay on Salmonella typhimurium [1]; in [2]; in assay [3]; in assay [5]; in the assay with Salmonella typhimurium [6]; in assay [8]) was Active. Further, the EC50 is 75 µg/mL (≈ 160 µM) in [4], 2.5 µg/mL (≈ 5.35 µM) in assay [7], 1 µg/mL (≈ 2.14 µM) with Salmonella typhimurium [11] (setting [32]) and 19 µg/mL (≈ 40.6 µM) with Salmonella typhimurium [13] (setting [32]). In addition, in the assay on Salmonella typhimurium [9], the outcome was inactive. Further, the MIC in [10] came out at 8 µg/mL (≈ 17.1 µM); with Salmonella typhimurium [12], 125 µg/mL (≈ 267 µM); in the assay on Salmonella typhimurium [14], 4 µg/mL (≈ 8.56 µM); in assay [15] it was 250 µg/mL (≈ 535 µM).

Take GENTAMICIN [listing 1 of 2 here]: the result (in the assay on Salmonella typhimurium [1]; in [16]; in assay [2]; in assay [3]; in the assay on Salmonella typhimurium [19]; in the assay on Salmonella typhimurium [20]) was Active. In addition, the outcome (in the assay with Salmonella typhimurium [22]; in the assay on Salmonella typhimurium [6]; in the assay on Salmonella typhimurium [23]; with Salmonella typhimurium [25]; in [8]; in [26]) was Active. Further, the result in the assay with Salmonella typhimurium [29] was Active. Further, the result (in the assay with Salmonella typhimurium [17]; in assay [18]; with Salmonella typhimurium [9]) was inactive. Also, the FC in the assay on Salmonella [21] came out at 1.6; in the assay on Salmonella [28], 0.4. Also, the Activity with Salmonella typhimurium [24] is 20%; in the assay on Salmonella typhimurium [30], 80%. For the same compound, the MIC in assay [27] came to 8 µg/mL; against Salmonella typhimurium [12] (setting [33]) it was 125 µg/mL; with Salmonella typhimurium [14] (setting [33]), 4 µg/mL; in [31] it was 125 µg/mL.

For the compound GENTAMICIN [listing 2 of 2 here], the EC50 in assay [4] is 85 µg/mL; in assay [7] it was 2 µg/mL; in the assay on Salmonella typhimurium [11], 1 µg/mL; in the assay with Salmonella typhimurium [13], 34 µg/mL.
